# Bioassay records (PubChem BioAssay)
# STAT1 act: increases IFN-gamma driven STAT1 reporter signal; hit rate 2.6% among 200,000; NIH 3T3 STAT1-luciferase reporter, luminescence; 100% = IFN-gamma alone, no compound; activation (% of control), % at 5.5 µM;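 active means activation above the screen-wide mean activation plus 3 SD, cut at about 130% in these data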
# APP 5'UTR act: APP 5'UTR luciferase reporter activation | SH-SY5Y APP 5'UTR luciferase reporter, luminescence; zero percent = DMSO vehicle wells | activation, % at 2 µM | hit rate 1% among 190,000;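 active means activation above a set limit, based on mean plus 3 SD of controls, cut at about 140% in these data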
# STAT3 inh-1: inhibitors of IL-6 induced STAT3 signaling. U3A cells, IL-6 STAT3-luciferase reporter, luminescence; host cell line lacks STAT1. hit rate 0.89% among 190,000. inhibition, % at 5.5 µM;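 active means inhibition above the mean inhibition across all screened compounds plus 3 SD, cut at about 44% in these data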
# STAT1 blocker: reduces IFN-gamma driven STAT1 reporter signal; NIH 3T3 STAT1-luciferase reporter, luminescence; inhibition, % at 5.5 µM; hit rate 0.35% among 200,000;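 active means inhibition above a set limit, the mean inhibition across all tested compounds plus 3 SD, cut at about 34% in these data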
# STAT3 activator: increases IL-6 driven STAT3 reporter signal | U3A cells, IL-6 STAT3-luciferase reporter, luminescence; 100% = signal with IL-6 EC80 alone | activation (% of control), % at 5.6 µM | hit rate 0.91% among 190,000 | AID 871;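 active means activation above the screen-wide mean of compound activation plus 3 SD, cut at about 130% in these data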
#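 Test system: human U3A cells carrying STAT3-luciferase construct; control set: IL-6-only wells as 100% reference; timing: compound pre-incubation 1 h before IL-6, then 6 h stimulation at 37 °C; also added: IL-6 stimulus at 33 ng/mL final; evaluation: % activation versus median of IL-6-stimulated wells; detection: reporter luminescence signal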
# NF-kB expr up: NF-kB expression increase, human neuronal cells; NF-kB reporter expression; hits give high values; fold change at 12.5 µM; hit rate 1.6% among 190,000; in the data active means fold change above about 3.3
# STAT3 inh-2: confirmation of STAT3 signaling inhibitors; shares compounds with STAT3 inh-1; U3A cells, IL-6 STAT3 luciferase reporter, luminescence; cell line lacks STAT1; inhibition, % at 5.7 µM; hit rate 45% among 1,200; AID 1265;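 active means inhibition above the hit cutoff computed for the primary STAT3 screen, cut at about 44% in these data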
# NFkB inh 2: inhibits NF-kappaB, counter-screen to STAT3 inhibitors | inhibition, % at 5.7 µM | HEK293T NF-kB luciferase reporter, TNF-alpha induced | hit rate 36% among 1,200 | shares compounds with STAT3 inh-1;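 active means inhibition above the mean of solvent-only control wells plus 3 SD, cutoff set per campaign, cut at about 13% in these data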
# STAT1 inh STAT3c: inhibits STAT1, counter-screen to STAT3 inhibitors | shares compounds with STAT3 inh-1 | NIH 3T3 STAT1-luciferase reporter, IFN-gamma induced, luminescence | inhibition, % at 5.7 µM | hit rate 27% among 1,200 | AID 1317;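 active means inhibition above the mean plus 3 SD of solvent-only control wells, limit set per screening run, cut at about 16% in these data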
# Hits are given with their value; – = inactive; · = not tested or not shown. In the library only some 5.1% were active in any assay of this set; here they are far more common.
SMILES,STAT1 act,APP 5'UTR act,STAT3 inh-1,STAT1 blocker,STAT3 activator,NF-kB expr up,STAT3 inh-2,NFkB inh 2,STAT1 inh STAT3c
Cc1ccc(S(=O)(=O)C(C#N)c2nc3ccccc3nc2N2CCN(C)CC2)cc1 (centres undefined),–,–,43.5,–,–,–,59.3,19.4,–
CC1Cc2cc(-c3csc(NC(=O)Cc4cccs4)n3)ccc2N1S(C)(=O)=O (centres undefined),–,–,79,–,–,–,79,29,–
CCn1c(SCC(=O)Nc2c(C)n(C)n(-c3ccccc3)c2=O)nc2c1c(=O)n(C)c(=O)n2C,–,–,–,–,–,–,·,·,·
CCOC(=O)C1CCCCN1C(=O)CCc1c(C)nc2cc(-c3ccccc3)nn2c1C (centres undefined),–,–,49,–,–,–,–,–,–
CC(=O)c1cccc(N=c2scc(-c3ccc(S(=O)(=O)N4CCOCC4)cc3)n2CCO)c1,–,–,75.2,–,–,–,77.5,26.9,25.3
COc1ccccc1C(=O)Nc1nc(-c2ccc3c(c2)OCCO3)cs1,–,–,–,–,–,–,·,·,·
COc1ccc(/C=N/N2C(=O)c3ccccc3C2=O)cc1,–,–,–,–,–,–,·,·,·
O=C(Nc1nc(-c2ccc(S(=O)(=O)N3CCCC3)cc2)cs1)c1cccs1,–,·,46.9,–,–,–,–,–,17.0
CN(C)CCCNC(=O)c1cc2sc3ccccc3c2s1,–,–,–,–,–,–,·,·,·
CN(CCCC(=O)Nc1ccncc1)S(=O)(=O)c1ccc(Cl)cc1,–,–,47,–,–,–,–,–,21
O=C(Nc1ccc2ncccc2c1)c1cc(Cl)ccc1Cl,–,–,–,–,–,–,·,·,·
Clc1ccc(-c2nnc(NC3=NCCCCC3)o2)cc1,–,152,80,–,–,–,48,19,–
Nn1c(-c2ccccn2)nnc1-c1ccccn1,–,–,–,–,–,–,·,·,·
CCOC(=O)C1C(C(=O)Nc2cccc(C(F)(F)F)c2)C1C(=O)NC(C)C (centres undefined),–,–,–,–,–,–,·,·,·
COc1ccc(C(=O)N2CCN(c3ccc([N+](=O)[O-])c(NCCc4ccc(OC)c(OC)c4)c3)CC2)cc1,–,–,70,–,–,–,87,42,29
COc1ccc(-c2cn[nH]c2N)cc1,–,–,–,–,–,–,·,·,·
O=c1[nH]c(CSc2ccccn2)nc2c1oc1ccccc12,–,–,71,–,–,–,–,–,–
S=C(Cc1cccnc1)N1CCOCC1,–,–,–,–,–,–,·,·,·
COc1ccccc1NC(=O)Cc1nn(C)c(=O)c2ccccc12,–,–,53.5,–,–,–,53.7,13.1,17.5
COc1ccc(OC)c(NC(=O)CSc2ncnc3c2cnn3-c2ccccc2Cl)c1,–,–,79.1,–,–,3.3,81.2,30.7,26.1
CS(=O)(=O)N1CCc2cc(-c3csc(NC(=O)Cc4ccccc4)n3)ccc21,–,–,53,–,–,–,46,–,–
COc1ccc(C)cc1NC(=O)c1cc2c(s1)CCC2,–,–,–,–,–,–,·,·,·
c1ccc2c(c1)OCC(CNc1ncnc3sccc13)O2 (centres undefined),–,–,84.1,–,–,–,86.9,32.3,19.8
CC(C)NC(=O)c1cc2c(s1)CCCC2,–,–,–,–,–,–,·,·,·
COc1ccccc1C(=O)N/C(=C/c1ccccc1)C(=O)Nc1ccc(C(=O)O)cc1,–,–,–,–,–,–,·,·,·
SMILES,STAT1 act,APP 5'UTR act,STAT3 inh-1,STAT1 blocker,STAT3 activator,NF-kB expr up,STAT3 inh-2,NFkB inh 2,STAT1 inh STAT3c
O=C(CN1CCN(CC(=O)Nc2ccccc2F)CC1)Nc1ccc2c(c1)OCCO2,–,–,–,–,–,–,·,·,·
Fc1ccc(N=C2NN=C(c3cc(F)ccc3F)CS2)cc1,–,–,–,–,–,–,·,·,·
CCCCNc1cc(C)nc(NCc2ccccc2)n1,–,–,44,–,–,–,–,13,27
COCc1nnc(NC(=O)c2sc3ccccc3c2Cl)s1,–,–,–,–,–,–,·,·,·
COC(=O)c1cccc(NC(=O)CSc2nc3cccnc3n2C)c1,–,–,57,–,–,–,48,–,–
COCCn1c(C)cc(C(=O)CSc2nnc3ccccn23)c1C,–,·,74.5,–,–,–,–,–,–
CN(C)S(=O)(=O)Oc1cccc(C(=O)Nc2ccc(Cl)cc2)c1,–,141,71,–,–,5.3,56,–,–
COc1ccc(CNC(=O)C(c2ccncc2)N(C(=O)Cc2cccs2)c2ccccc2)cc1 (centres undefined),–,·,–,–,–,–,·,·,·
Cc1nnc(SCC(=O)NC2CCCCC2)s1,–,–,–,–,–,–,·,·,·
CCOC(=O)C1=C(CS(=O)(=O)c2ccccc2)NC(=O)NC1c1cccc(OC)c1 (centres undefined),–,–,–,–,–,–,·,·,·
CC(C)Oc1ccc(C(=O)Nc2ccc(N3CCCC3)cc2)cc1,–,–,–,–,–,–,·,·,·
Cc1ccccc1CN(c1ccc(C(=O)NCc2ccccn2)cc1)S(C)(=O)=O,–,–,–,–,–,–,·,·,·
CCCC(C)C1C(C#N)=C(N)Oc2cc(C)oc(=O)c21 (centres undefined),–,–,–,–,–,·,·,·,·
Cc1c(C(C)C)c(=O)n(-c2ccc(S(=O)(=O)NCc3ccccc3)cc2)n1C,–,–,81,–,–,–,80,30,21
Cc1nnc(NC(=O)c2sc3ccccc3c2Cl)s1,–,–,66,–,–,3.3,45,13,19
CC(=O)Nc1ccc(C(=O)/C=C/c2ccco2)cc1,–,–,–,–,–,–,·,·,·
CC1(C)CC(=O)C=C(NC2=CC3OC(c4ccccc4)OCC3OC2=O)C1 (centres undefined),–,–,45,–,–,–,–,23,18
O=C(/C=N/O)NCc1ccncc1,–,–,–,–,–,–,·,·,·
CN(C(=O)c1ccccc1)c1nc2ccccc2s1,139,215,56,–,–,4.1,–,–,–
O=C(Nc1ccccc1)ON=C1CCCC1,–,–,–,–,–,–,·,·,·
C/C(N)=C(/C#N)C(=O)COC(=O)CCCNC(=O)c1ccc(Cl)cc1,–,–,–,–,–,–,·,·,·
O=C(NCc1cccnc1)c1ccc(Cl)c(S(=O)(=O)Nc2ccccc2C(=O)NCc2cccnc2)c1,–,–,–,–,–,–,·,·,·
COc1ccc(OCC(=O)Nc2nccs2)cc1,–,–,69,–,–,3.9,–,–,–
Cn1nc(CC(=O)Nc2ccc(N3CCN(C(=O)OC(C)(C)C)CC3)cc2)c2ccccc2c1=O,–,–,79.6,–,–,–,83.4,32.5,21.9
CN1C[C@@H]2C[C@@H](c3cccn3-c3nccs3)N3CCC[C@@]23C1=O,–,–,–,–,–,–,·,·,·
